# Results as given in ChEMBL document CHEMBL6134770, “Miniaturized click chemistry and direct screening facilitate the discovery of triazole piperazine SARS-CoV-2 Mpro inhibitors with improved metabolic stability” (RSC Med Chem, 2025).
# Active and inactive are the calls of the source. The rule behind the calls is not given here.
# Tests used:
# [1] = tested on: Severe acute respiratory syndrome coronavirus 2; assay: Inhibition of SARS-CoV-2 Main protease using MCA-AVLQSGFR-Lys(Dnp)-Lys-NH2 as substrate at 5 uM preincubated for 10 mins followed by substrate addition and measured after 10 mins by FRET assay relative to control; conditions: time 20.0 min
# [2] = Inhibition of SARS-CoV-2 Main protease using MCA-AVLQSGFR-Lys(Dnp)-Lys-NH2 as substrate preincubated for 10 mins followed by substrate addition and measured after 10 mins by FRET assay; design: species or system Severe acute respiratory syndrome coronavirus 2
# In short: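 Mpro (1.5 μM stock) was preincubated with purified compound for 10 min at 37 °C in Tris–HCl/NaCl, pH 7.3. FRET substrate was then added and fluorescence (ex 320/em 405) followed for 10 min. Inhibition was calculated from initial 60 s slopes versus control and blank wells. Compounds were tested at 0.1, 0.5, 1, 5 and 10 μM in three independent experiments, and IC50 was fitted.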
# SARS-CoV-2 [3] = assay: Antiviral activity against SARS-CoV-2 infected in African green monkey Vero E6 cells pre-infected with cells for 1 hr followed by compound treatment and measured after 25 to 26 hrs by ELISPOT assay; type: functional, organism-based; conditions: Severe acute respiratory syndrome coronavirus 2, Vero C1008
# [4] = Cytotoxicity against African green monkey Vero E6 cells assessed as cell viability measured for 26 hrs by MTS assay; type: toxicity, cell-based, Vero C1008; conditions: chlorocebus sabaeus
# In short: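 Vero E6 cells were seeded at 1.7 × 10^4 per well in DMEM/10% FBS for 24 h. They were then exposed to compound in DMEM/5% FBS (final 1% DMSO) for 26 h at 37 °C, 5% CO2. MTS/PMS was added for 4 h and A490 read, minus media blank, normalised to DMSO wells. CC50 was fitted by four-parameter model with bottom fixed at zero, from ≥3 replicates.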
# [5] = Metabolic stability in rat liver microsome assessed as half life measured up to 60 mins in presence of NADPH by LC-MS/MS analysis; type: ADME; conditions: liver microsomes
# In short: (§1)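 Microsomes (0.5 mg/mL) and 1 μM compound (final) in 100 mM phosphate buffer were prewarmed 5 min at 37 °C. Reactions were started with NADPH-regenerating solution; a no-NADPH control was run. Samples at 0, 5, 15, 30 and 60 min were quenched with cold MeOH:acetonitrile 1:1 containing labetalol/tolbutamide internal standards. Percent remaining is mean of n = 2. t1/2 came from the slope, and CLint was scaled with factor 1800.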
# [6] = Metabolic stability in rat liver microsome assessed as intrinsic clearance measured up to 60 mins in presence of NADPH by LC-MS/MS analysis; type: ADME; conditions: liver microsomes; in short: as §1
# SARS-CoV-2 [7] = assay: Antiviral activity against SARS-CoV-2; type: functional, organism-based; conditions: Severe acute respiratory syndrome coronavirus 2
# [8] = Metabolic stability in rat liver microsome assessed as parent compound remaining measured immediately in presence of NADPH by LC-MS/MS analysis; type: ADME; conditions: liver microsomes, read-out: Stability; in short: as §1
# [9] = Metabolic stability in rat liver microsome assessed as parent compound remaining measured at 5 mins in presence of NADPH by LC-MS/MS analysis; type: ADME; conditions: liver microsomes, read-out: Stability; in short: as §1
# [10] = Metabolic stability in rat liver microsome assessed as parent compound remaining measured at 15 mins in presence of NADPH by LC-MS/MS analysis; type: ADME; conditions: liver microsomes, read-out: Stability; in short: as §1
# [11] = Metabolic stability in rat liver microsome assessed as parent compound remaining measured at 30 mins in presence of NADPH by LC-MS/MS analysis; type: ADME; conditions: liver microsomes, read-out: Stability; in short: as §1
# [12] = Metabolic stability in rat liver microsome assessed as parent compound remaining measured at 60 mins in presence of NADPH by LC-MS/MS analysis; type: ADME; conditions: liver microsomes, read-out: Stability; in short: as §1
# [13] = Drug degradation in rat liver microsome measured within 15 mins in presence of NADPH by LC-MS/MS analysis; type: ADME; conditions: liver microsomes, read-out: Drug degradation; in short: as §1
SMILES,inhibition [1],IC50 [2] [µM],EC50 (SARS-CoV-2 [3]) [µM],CC50 at 26 h [4] [µM],half-life [5] [min],CLint scaled [6] [mL/min/kg],EC50 (SARS-CoV-2 [7]) [µM],remaining at 0 min [8] [%],remaining at 5 min [9] [%],remaining at 0.25 h [10] [%],remaining at 0.5 h [11] [%],remaining at 1 h [12] [%],metabolised at 0.25 h [13] [%]
O=C(c1cccnc1)N1CCN(c2ccc(Cl)c(Cl)c2)[C@H](c2cn(-c3ccc4c(c3)OCO4)nn2)C1,Active,2.23,6.32,> 100,–,–,–,–,–,–,–,–,–
O=C(O)Cc1ccccc1Nc1c(Cl)cccc1Cl [DICLOFENAC],–,–,–,–,16.6,150,–,–,–,–,–,–,–
Cn1cnc(Cn2c(=O)[nH]/c(=N\c3cc4cn(C)nc4cc3Cl)n(Cc3cc(F)c(F)cc3F)c2=O)n1,–,–,–,–,–,–,0.11,–,–,–,–,–,–
O=C(NCc1cccs1)[C@@H]1CN(C(=O)c2cccnc2)CCN1c1ccc(Cl)c(Cl)c1,Active,0.39,1.78,–,2.51,994,–,100,22.7,1.56,0,0,100
O=C(c1cccnc1)N1CCN(c2ccc(Cl)c(Cl)c2)[C@H](c2cn(-c3ccc(CO)cc3)nn2)C1,Active,1.87,6.99,–,10.3,242,–,100,70.7,36.5,13.3,5.1,–
